Measurements from ChEMBL document CHEMBL1151473, “Posaconazole activity against Candida glabrata after exposure to caspofungin or amphotericin B” (2008).
In brackets after ≈: the same amount, converted by molar mass. Activity calls are given as the source filed them. No cut-off for these calls is given here.

Assays:
Nakaseomyces glabratus [1] = test: Antifungal activity against Candida glabrata isolate 4198 after 48 hrs by broth microdilution method; format: functional
Outline: (§1)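 CLSI broth microdilution with final drug concentrations […], incubated at 35°C and read spectrophotometrically at 490 nm at 24 and 48 h. MIC is the first concentration giving 50% turbidity reduction versus control, or 90% for amphotericin B. Run in quintuplicate.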

Nakaseomyces glabratus [2] = test: Antifungal activity against 1.04 x 10^8 CFU Candida glabrata isolate 4293 infected in CD1 mouse assessed as inhibition of regrowth in fungal burden in kidney at 1 mg/kg/day, ip administered from day 1 to day 2 followed by PEG-200 infusion from day 3 to day 6 post viral challenge measured on day 7 postinfection; format: functional, organism-based
Outline: (§2)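 Male CD1 mice (25 g) made neutropenic with cyclophosphamide 200 mg/kg/day ip on days −4, +1 and +4 postinfection. Infected iv with C. glabrata 4293 in 0.2 ml. Treatment began 24 h postchallenge, with 1 mg/kg/day ip in 0.2 ml. Sacrifice on day 3 or day 7. Kidney pairs homogenized; diluted and undiluted aliquots plated on Sabouraud dextrose agar for CFU. Medians reported; 7–8 mice per group.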

Nakaseomyces glabratus [3] = test: Antifungal activity against 2.44 x 10^8 CFU Candida glabrata isolate 4293 infected in CD1 mouse assessed as inhibition of regrowth in fungal burden in kidney at 1 mg/kg/day, ip administered from day 1 to day 2 post viral challenge measured on day 7 postinfection; format: functional, organism-based; outline: as §2
Nakaseomyces glabratus [4] = test: Antifungal activity against 1.04 x 10^8 CFU Candida glabrata isolate 4293 infected in CD1 mouse assessed as inhibition of regrowth in fungal burden in kidney at 1 mg/kg/day, ip administered from day 1 to day 2 post viral challenge measured on day 7 postinfection; format: functional, organism-based; outline: as §2
Nakaseomyces glabratus [5] = test: Antifungal activity against Candida glabrata isolate 4205 after 48 hrs by broth microdilution method; format: functional; conditions: isolate 4205, 48 h; outline: as §1
Nakaseomyces glabratus [6] = test: Antifungal activity against 2.44 x 10^8 CFU Candida glabrata isolate 4293 infected in CD1 mouse assessed as reduction in […] per kidney pair at 1 mg/kg/day, ip administered from day 1 to day 2 followed by PEG-200 infusion from day 3 to day 6 […] measured on day 7 postinfection relative to control; format: functional, organism-based; outline: as §2
Nakaseomyces glabratus [7] = test: Antifungal activity against 1.04 x 10^8 CFU Candida glabrata isolate 4293 infected in CD1 mouse assessed as reduction in viral count per kidney pair at 1 mg/kg/day, ip administered from day 1 to day 2 followed by PEG-200 infusion from day 3 to day 6 post viral challenge measured on day 7 postinfection relative to control; format: functional, organism-based; outline: as §2
Nakaseomyces glabratus [8] = test: Antifungal activity against 2.44 x 10^8 CFU Candida glabrata isolate 4293 infected in CD1 mouse assessed as inhibition of regrowth in fungal burden in kidney at 1 mg/kg/day, ip administered from day 1 to day 2 followed by PEG-200 infusion from day 3 to day 6 post viral challenge measured on day 7 postinfection; format: functional, organism-based; outline: as §2
Nakaseomyces glabratus [9] = test: Antifungal activity against 1.04 x 10^8 CFU Candida glabrata isolate 4293 infected in CD1 mouse assessed as reduction in fungal burden per kidney pair at 1 mg/kg/day, ip administered from day 1 to day 2 post viral challenge measured on day 3 postinfection; format: functional, organism-based; outline: as §2
Candida parapsilosis = test: Antifungal activity against Candida parapsilosis ATCC 22019 after 48 hrs by broth microdilution method; format: functional; conditions: Lodderomyces parapsilosis, ATCC 22019, 48 h; outline: as §1
Nakaseomyces glabratus [10] = test: Antifungal activity against Candida glabrata isolate 4293 after 48 hrs by broth microdilution method; format: functional; outline: as §1
Nakaseomyces glabratus [11] = test: Antifungal activity against 2.44 x 10^8 CFU Candida glabrata isolate 4293 infected in CD1 mouse assessed as reduction in fungal burden per kidney pair at 1 mg/kg/day, ip administered from day 1 to day 2 post viral challenge measured on day 3 postinfection; format: functional, organism-based; outline: as §2
Nakaseomyces glabratus [12] = test: Antifungal activity against Candida glabrata isolate 4370 after 48 hrs by broth microdilution method; format: functional; outline: as §1
Nakaseomyces glabratus [13] = test: Antifungal activity against Candida glabrata isolate 4293 pretreated overnight with 0.5 times of caspofungin MIC measured at 5 ug/disk after 24 hrs by halo assay; format: functional; conditions: read-out: IZ
Outline: (§3)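 Exposed or unexposed C. glabrata 4293 cells (1 x 10^6 CFU/ml) plated on Mueller-Hinton agar with methylene blue. 6-mm disks loaded with 20 µl posaconazole at 5 or 15 µg. Incubated at 35°C; inhibition zone diameters measured at 24 and 48 h; quintuplicate.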

Nakaseomyces glabratus [14] = test: Antifungal activity against Candida glabrata isolate 4198 pretreated overnight with 0.5 times of amphotericin B MIC measured after 48 hrs by broth microdilution method; format: functional
Nakaseomyces glabratus [15] = test: Antifungal activity against Candida glabrata isolate 4293 assessed as viable yeast cells pretreated overnight with 0.25 ug/ml caspofungin measured at 0.5 ug/ml after 48 hrs; format: functional
Nakaseomyces glabratus [16] = test: Antifungal activity against Candida glabrata isolate 4293 pretreated overnight with 0.5 times of amphotericin B MIC measured at 5 ug/disk after 24 hrs by halo assay; format: functional; conditions: read-out: IZ; outline: as §3
Nakaseomyces glabratus [17] = test: Antifungal activity against Candida glabrata isolate 4293 pretreated overnight with 0.5 times of caspofungin MIC measured at 15 ug/disk after 24 hrs by halo assay; format: functional; conditions: read-out: IZ; outline: as §3
Nakaseomyces glabratus [18] = test: Antifungal activity against Candida glabrata isolate 4293 assessed as viable yeast cells pretreated overnight with 0.015 ug/ml caspofungin measured at 4 ug/ml measured after 48 hrs; format: functional
Nakaseomyces glabratus [19] = test: Antifungal activity against Candida glabrata isolate 4293 assessed as viable yeast cells pretreated overnight with 0.25 ug/ml caspofungin measured at 4 ug/ml measured after 48 hrs; format: functional
Nakaseomyces glabratus [20] = test: Antifungal activity against Candida glabrata isolate 4205 pretreated overnight with 0.5 times of amphotericin B MIC measured after 48 hrs by broth microdilution method; format: functional
Nakaseomyces glabratus [21] = test: Antifungal activity against Candida glabrata isolate 4293 pretreated overnight with 0.5 times of caspofungin MIC measured after 48 hrs by broth microdilution method; format: functional
Nakaseomyces glabratus [22] = test: Antifungal activity against 2.44 x 10^8 CFU Candida glabrata isolate 4293 infected in CD1 mouse assessed as reduction in colony forming units treated with a therapeutic regimen of sterile saline solution from day 1 to day 2 followed by 15 mg/kg/day drug administration via oral gavage from day 3 to day 6 post […] challenge measured on day 7 postinfection relative to control; format: functional, organism-based
Outline: (§4)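 CD1 male mice, 25 g, made neutropenic with intraperitoneal cyclophosphamide at 200 mg/kg/day on days −4, +1 and +4. Infected intravenously with C. glabrata 4293 in 0.2 ml. Therapy starts 24 h postchallenge: sterile saline placebo, then once-daily oral gavage in 0.2 ml. Kidney pairs homogenized and plated on Sabouraud dextrose agar for CFU; seven to eight animals per group; medians reported.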

Nakaseomyces glabratus [23] = test: Antifungal activity against Candida glabrata isolate 4293 at 15 ug/disk after 24 hrs by halo assay; format: functional; conditions: isolate 4293, 24 h, read-out: IZ; outline: as §3
Nakaseomyces glabratus [24] = test: Antifungal activity against Candida glabrata isolate 4370 pretreated overnight with 0.5 times of caspofungin MIC measured after 48 hrs by broth microdilution method; format: functional
Nakaseomyces glabratus [25] = test: Antifungal activity against Candida glabrata isolate 4293 pretreated overnight with 0.125 times of amphotericin B MIC measured at 5 ug/disk after 24 hrs by halo assay; format: functional; conditions: read-out: IZ; outline: as §3
Nakaseomyces glabratus [26] = test: Antifungal activity against Candida glabrata isolate 4293 pretreated overnight with 0.125 times of caspofungin MIC measured at 5 ug/disk after 24 hrs by halo assay; format: functional; conditions: read-out: IZ; outline: as §3
Nakaseomyces glabratus [27] = test: Antifungal activity against Candida glabrata isolate 4293 at 5 ug/disk after 24 hrs by halo assay; format: functional; conditions: isolate 4293, 24 h, read-out: IZ; outline: as §3
Nakaseomyces glabratus [28] = test: Antifungal activity against Candida glabrata isolate 4293 pretreated overnight with 0.5 times of amphotericin B MIC measured after 48 hrs by broth microdilution method; format: functional
Nakaseomyces glabratus [29] = test: Antifungal activity against Candida glabrata isolate 4293 assessed as viable yeast cells pretreated overnight with 0.015 ug/ml caspofungin measured at 0.5 ug/ml after 48 hrs; format: functional
Nakaseomyces glabratus [30] = test: Antifungal activity against Candida glabrata isolate 4205 pretreated overnight with 0.5 times of caspofungin MIC measured after 48 hrs by broth microdilution method; format: functional
Nakaseomyces glabratus [31] = test: Antifungal activity against Candida glabrata isolate 4370 pretreated overnight with 0.5 times of amphotericin B MIC measured after 48 hrs by broth microdilution method; format: functional
Nakaseomyces glabratus [32] = test: Antifungal activity against Candida glabrata isolate 4293 pretreated overnight with 0.125 times of amphotericin B MIC measured at 15 ug/disk after 24 hrs by halo assay; format: functional; conditions: read-out: IZ; outline: as §3
Nakaseomyces glabratus [33] = test: Antifungal activity against Candida glabrata isolate 4293 pretreated overnight with 0.125 times of caspofungin MIC measured at 15 ug/disk after 24 hrs by halo assay; format: functional; conditions: read-out: IZ; outline: as §3
Nakaseomyces glabratus [34] = test: Antifungal activity against Candida glabrata isolate 4198 pretreated overnight with 0.5 times of caspofungin MIC measured after 48 hrs by broth microdilution method; format: functional
Nakaseomyces glabratus [35] = test: Antifungal activity against 1.04 x 10^8 CFU Candida glabrata isolate 4293 infected in CD1 mouse assessed as reduction in colony forming units treated with a therapeutic regimen of sterile saline solution from day 1 to day 2 followed by 30 mg/kg/day drug administration via oral gavage from day 3 to day 6 post viral challenge measured on day 7 postinfection relative to control; format: functional, organism-based; outline: as §4
Nakaseomyces glabratus [36] = test: Antifungal activity against Candida glabrata isolate 4293 pretreated overnight with 0.5 times of amphotericin B MIC measured at 15 ug/disk after 24 hrs by halo assay; format: functional; conditions: read-out: IZ; outline: as §3

C[C@@H]1[C@H](O)[C@@H](C)/C=C/C=C/C=C/C=C/C=C/C=C/C=C/[C@H](O[C@@H]2O[C@H](C)[C@@H](O)[C@H](N)[C@@H]2O)C[C@@H]2O[C@](O)(C[C@@H](O)C[C@@H](O)[C@H](O)CC[C@@H](O)C[C@@H](O)CC(=O)O[C@H]1C)C[C@H](O)[C@H]2C(=O)O [AMPHOTERICIN B]
MIC (Nakaseomyces glabratus [1]): 0.5 µg/mL (≈ 0.541 µM)
Activity (Nakaseomyces glabratus [2]): inactive
Activity (Nakaseomyces glabratus [3]): inactive
Activity (Nakaseomyces glabratus [4]): inactive
MIC (Nakaseomyces glabratus [5]): 0.5 µg/mL (≈ 0.541 µM)
Activity (Nakaseomyces glabratus [6]): Active
Activity (Nakaseomyces glabratus [7]): Active
Activity (Nakaseomyces glabratus [8]): inactive
Activity (Nakaseomyces glabratus [9]): inactive
MIC (Candida parapsilosis): 1 µg/mL (≈ 1.08 µM)
MIC (Nakaseomyces glabratus [10]): 0.5 µg/mL (≈ 0.541 µM)
Activity (Nakaseomyces glabratus [11]): inactive
MIC (Nakaseomyces glabratus [12]): 1 µg/mL (≈ 1.08 µM)

CC[C@@H]([C@H](C)O)n1ncn(-c2ccc(N3CCN(c4ccc(OC[C@@H]5CO[C@@](Cn6cncn6)(c6ccc(F)cc6F)C5)cc4)CC3)cc2)c1=O [POSACONAZOLE]
MIC (Nakaseomyces glabratus [1]): 0.5 µg/mL (≈ 0.713 µM)
zone of inhibition at 5 µg/disc (Nakaseomyces glabratus [13]): 26.8 mm
MIC (Nakaseomyces glabratus [14]): 0.5 µg/mL (≈ 0.713 µM)
Activity (Nakaseomyces glabratus [15]): 6.2%
zone of inhibition at 5 µg/disc (Nakaseomyces glabratus [16]): 28.4 mm
zone of inhibition at 15 µg/disc (Nakaseomyces glabratus [17]): 29 mm
Activity (Nakaseomyces glabratus [18]): 0.01%
Activity (Nakaseomyces glabratus [19]): 0.01%
MIC (Nakaseomyces glabratus [20]): ≤ 0.03 µg/mL
MIC (Nakaseomyces glabratus [21]): 0.125 µg/mL (≈ 0.178 µM)
Activity (Nakaseomyces glabratus [22]): Active
MIC (Nakaseomyces glabratus [5]): ≤ 0.03 µg/mL
zone of inhibition at 15 µg/disc (Nakaseomyces glabratus [23]): 30 mm
MIC (Nakaseomyces glabratus [24]): 0.125 µg/mL (≈ 0.178 µM)
zone of inhibition at 5 µg/disc (Nakaseomyces glabratus [25]): 27 mm
zone of inhibition at 5 µg/disc (Nakaseomyces glabratus [26]): 28 mm
zone of inhibition at 5 µg/disc (Nakaseomyces glabratus [27]): 29 mm
MIC (Nakaseomyces glabratus [28]): 0.25 µg/mL (≈ 0.357 µM)
Activity (Nakaseomyces glabratus [29]): 6.2%
MIC (Nakaseomyces glabratus [30]): 0.06 µg/mL (≈ 0.0856 µM)
MIC (Candida parapsilosis): ≤ 0.03 µg/mL
MIC (Nakaseomyces glabratus [10]): 0.25 µg/mL (≈ 0.357 µM)
MIC (Nakaseomyces glabratus [31]): 0.06 µg/mL (≈ 0.0856 µM)
zone of inhibition at 15 µg/disc (Nakaseomyces glabratus [32]): 30 mm
zone of inhibition at 15 µg/disc (Nakaseomyces glabratus [33]): 29.6 mm
MIC (Nakaseomyces glabratus [34]): 1 µg/mL (≈ 1.43 µM)
Activity (Nakaseomyces glabratus [35]): Active
zone of inhibition at 15 µg/disc (Nakaseomyces glabratus [36]): 29.8 mm
MIC (Nakaseomyces glabratus [12]): 0.06 µg/mL (≈ 0.0856 µM)
